Type in all cases: functional
Experiment [1] deals with Shigella sonnei. Briefly: Antimicrobial activity against Shigella sonnei UIH-1 expressing beta-lactamase CTX-M-64 by disk diffusion method in presence of beta-lactamase inhibitor Sulbactam.
Experiment [2] has as its system Escherichia coli. Briefly: Antimicrobial activity against Escherichia coli XL-1 Blue harboring beta-lactamase CTx-M-64transconjugant by disk diffusion method in presence of beta-lactamase inhibitor Sulbactam.
The subject of experiment [3] is Shigella sonnei. Briefly: Antimicrobial activity against Shigella sonnei UIH-1 expressing beta-lactamase CTX-M-64 by disk diffusion method. The essentials: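 Non-β-lactam susceptibility determined by CLSI disk diffusion on the clinical isolate. Categories assigned by CLSI criteria.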
Experiment [4] relates to Escherichia coli. Briefly: Antimicrobial activity against Escherichia coli XL-1 Blue transconjugant harboring beta-lactamase CTX-M-64 by disk diffusion method. In short, it runs like this: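 Non-β-lactam agents were tested by CLSI disk diffusion. Susceptibility categories were assigned by CLSI criteria.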

The source of these data is ChEMBL document CHEMBL1629574, “Novel chimeric beta-lactamase CTX-M-64, a hybrid of CTX-M-15-like and CTX-M-14 beta-lactamases, found in a Shigella sonnei strain resistant to various oxyimino-cephalosporins, including ceftazidime” (Antimicrob Agents Chemother, 2009).

Converted amounts (≈) assume the structure as drawn.

With `CCN1CCN(C(=O)N[C@@H](C(=O)N[C@@H]2C(=O)N3C(C(=O)O)=C(CSc4nnnn4C)CS[C@H]23)c2ccc(O)cc2)C(=O)C1=O` [CEFOPERAZONE], the minimum inhibitory concentration (MIC) is 8 µg/mL in the experiment with Shigella sonnei [1], > 32 µg/mL in the experiment with Escherichia coli [2], 8 µg/mL (≈ 12.4 µM) in the experiment on Shigella sonnei [3] and > 32 µg/mL in the experiment with Escherichia coli [4].
